Data: ChEMBL document CHEMBL4414632, “Design, Synthesis, and Biological Evaluation of Novel Indoles Targeting the Influenza PB2 Cap Binding Region” (J Med Chem, 2019)
Active and inactive are the calls of the source. The calls are words filed in the database; no cut-off is given here.

Experiments:
[1] = Therapeutic index, ratio of CC50 for human A549 cells to IC50 for Influenza A virus (A/Puerto Rico/8/34(H1N1)); format: toxicity; conditions: read-out: Ratio CC50/IC50
Influenza A virus [2] = assay: Antiviral activity against Influenza A virus (A/Puerto Rico/8/34(H1N1)) infected in human A549 cells assessed as reduction in virus neuraminidase level incubated for 24 hrs by fluorescence based assay; format: functional, organism-based; conditions: A/Puerto Rico/8/1934(H1N1), A549, 24 h
How it was run: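 A549 cells, 6,000/well, seeded onto compound (nine four-fold dilutions) in Ham's F12 with 2% FBS, 1% Hepes, gentamycin, 24 h at 37°C, 5% CO2; then infected with A/Puerto Rico/8/34 at MOI 1 for further 24 h.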

Influenza A virus [3] = assay: In vivo antiviral activity against Influenza A virus (A/Puerto Rico/8/34(H1N1)) infected in BALB/c mouse assessed as survival rate at 10 mg/kg, po administered bid for 10 days after 48 hrs post infection and observed for 21 days relative to control; format: functional, A/Puerto Rico/8/1934(H1N1)
[4] = Displacement of gamma-[6-aminohexyl]-GTP-biotin from Influenza B virus B/Brisbane/60/2008 C-terminal 6His-tagged PB2 (320 to 484 residues) expressed in Escherichia coli incubated for 1 hr by TR-FRET assay
[5] = Therapeutic index, ratio of CC50 for dog MDCK cells to IC50 for Influenza A virus A/[…]/3/1975 (H3N2); format: toxicity; conditions: read-out: Ratio CC50/IC50
[6] = Therapeutic index, ratio of CC50 for dog MDCK cells to IC50 for Influenza A virus (A/Taiwan/1/1986(H1N1)); format: toxicity; conditions: read-out: Ratio CC50/IC50
Influenza A virus [7] = assay: Antiviral activity against Influenza A virus A/[…]/3/1975 (H3N2) infected in MDCK cells assessed as reduction in virus-induced cytopathic effect by measuring ATP level incubated for 24 hrs by ATPlite luminescence assay; format: functional, organism-based
[8] = Displacement of gamma-[6-aminohexyl]-GTP-biotin from Influenza A virus A/Victoria/3/1975 (H3N2) N-terminal 6His-tagged PB2 (320 to 484 residues) expressed in Escherichia coli incubated for 1 hr by TR-FRET assay
Influenza A virus [9] = assay: Antiviral activity against Influenza A virus (A/Taiwan/1/1986(H1N1)) infected in MDCK cells assessed as reduction in virus-induced cytopathic effect by measuring ATP level incubated for 24 hrs by ATPlite luminescence assay; format: functional, organism-based
[10] = target: Glycogen synthase kinase-3 beta (Homo sapiens) (UniProt P49841); assay: Inhibition of GSK3beta (unknown origin) at 1 uM
Sequence of Glycogen synthase kinase-3 beta (Homo sapiens) (P49841 whole entry, looked up): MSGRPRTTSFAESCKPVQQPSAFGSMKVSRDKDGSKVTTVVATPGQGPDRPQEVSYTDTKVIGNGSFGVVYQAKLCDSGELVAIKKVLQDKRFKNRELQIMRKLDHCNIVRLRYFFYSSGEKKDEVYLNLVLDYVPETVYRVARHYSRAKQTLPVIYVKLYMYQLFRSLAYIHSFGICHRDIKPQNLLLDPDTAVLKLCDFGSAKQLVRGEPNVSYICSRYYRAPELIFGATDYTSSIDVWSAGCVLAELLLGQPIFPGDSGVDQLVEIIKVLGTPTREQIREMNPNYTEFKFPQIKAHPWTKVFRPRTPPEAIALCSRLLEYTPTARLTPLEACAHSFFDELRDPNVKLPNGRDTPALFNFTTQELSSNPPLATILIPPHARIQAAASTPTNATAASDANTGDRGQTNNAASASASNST

Influenza A virus [11] = assay: In vivo antiviral activity against Influenza A virus (A/Puerto Rico/8/34(H1N1)) infected in BALB/c mouse assessed as survival rate at 30 mg/kg, po administered bid for 10 days after 48 hrs post infection and observed for 21 days relative to control; format: functional, A/Puerto Rico/8/1934(H1N1)

Compound `CCOC(=O)C1=C[C@@H](OC(CC)CC)[C@H](NC(C)=O)[C@@H](N)C1` [OSELTAMIVIR] has a selectivity ratio [1] greater than 4130, an IC50 (Influenza A virus [2]) of 31 nM and an Activity (Influenza A virus [3]) of 38%.
`Cc1cc(F)c2[nH]cc(-c3ncc(F)c(N[C@H]4C5CCC(CC5)[C@@H]4C(=O)O)n3)c2c1` gave an IC50 [4] of 26000 nM, a selectivity ratio [5] of 25 and a selectivity ratio [1] of 1490. It also gave an IC50 (Influenza A virus [2]) of 22 nM, a selectivity ratio [6] of 75 and an IC50 (Influenza A virus [7]) of 11 nM. For the same compound, the IC50 [8] was 120 nM and the IC50 (Influenza A virus [9]) was 4 nM.
For `O=C(O)[C@H]1C2CCC(CC2)[C@@H]1Nc1nc(-c2c[nH]c3c(F)cc(Cl)cc23)ncc1F`, the IC50 [4] was greater than 50000 nM, the selectivity ratio [5] was 28 and the selectivity ratio [1] was greater than 485. It also gave an IC50 (Influenza A virus [2]) of 53 nM, a selectivity ratio [6] of 83 and an IC50 (Influenza A virus [7]) of 47 nM. It also gave an IC50 [8] of 170 nM and an IC50 (Influenza A virus [9]) of 21 nM.
For `NC(=O)c1nc(F)cnc1O`, the selectivity ratio [5] was greater than 3, the selectivity ratio [6] was greater than 6 and the IC50 (Influenza A virus [7]) was 35700 nM. For the same compound, the IC50 (Influenza A virus [9]) was 16800 nM.
Work on `N#Cc1cc(F)c2[nH]cc(-c3ncc(F)c(N[C@H]4C5CCC(CC5)[C@@H]4C(=O)O)n3)c2c1` yielded an IC50 [4] of 13000 nM, a selectivity ratio [5] of 59 and a selectivity ratio [1] greater than 612. For the same compound, the IC50 (Influenza A virus [2]) was 43 nM, the selectivity ratio [6] was 97 and the IC50 (Influenza A virus [7]) was 19 nM. The IC50 [8] was 80 nM and the IC50 (Influenza A virus [9]) was 11 nM.
In the case of `O=C(O)[C@H]1C2CCC(CC2)[C@@H]1Nc1nc(-c2c[nH]c3c(F)cc(F)cc23)ncc1F`, the IC50 [4] is reported as greater than 50000 nM, the inhibition [10] is reported as “inactive” and the IC50 (Influenza A virus [2]) is reported as 22 nM. For the same compound, the Activity (Influenza A virus [11]) was 75% and the IC50 [8] was 120 nM.
